Assays:
[1] = Cytotoxicity against mouse RAW264.7 cells assessed as maximum non-toxic dose after 48 hrs by MTT assay; format: cell-based
Method in brief: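 RAW 264.7 cells exposed 48 h to serial dilutions (top 150 µM, 100 µM for one compound) in duplicate, control 0.25% DMSO. MTT 0.5 mg/mL added for 4 h, formazan dissolved in DMSO, absorbance 550 nm. […] 3–4 independent experiments.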

[2] = Antiviral activity against MNV1 CW1 infected in mouse RAW264.7 cells assessed as inhibition of viral plaque formation after 24 hrs by neutral red staining; format: functional, cell-based, Murine norovirus 1; conditions: for IC50: Murine norovirus 1, CW1, RAW264.7, 24 h
Method in brief: (§1)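 Confluent RAW 264.7 cells (plated at 5.0 × 10^5 cells/mL, 24 h, then maintenance medium with 2% FBS) infected 1 h at 37 °C with MNV-1.CW1 at 20-80 PFU/well, with compound present during infection and in first agarose overlay for 24 h. Second overlay with neutral red, further 24 h, plaques counted. Top concentration 50 µM (10 µM for some).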

[3] = Cytotoxicity against mouse RAW264.7 cells after 48 hrs by MTT assay; format: cell-based
[4] = Antiviral activity against MNV1 CW1 infected in mouse RAW264.7 cells assessed as inhibition of viral plaque formation at 50 uM after 24 hrs by neutral red staining; format: functional, Murine norovirus 1; conditions: Norwalk virus, CW1, RAW264.7, 24 h; method in brief: as §1
[5] = (§2) Antiviral activity against MNV1 CW1 infected in mouse RAW264.7 cells assessed as inhibition of viral plaque formation treated for 48 hrs after viral infection by neutral red staining; format: functional, cell-based, Murine norovirus 1; conditions: Norwalk virus, CW1, RAW264.7, 48 h
Method in brief: (§3)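 Compound added only in the agarose overlays for 48 h after 1 h MNV-1.CW1 infection of confluent RAW 264.7 cells; neutral red second overlay at 24 h, plaques counted after further 24 h. IC50 relative to DMSO-treated infected control; run alongside standard conditions.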

RAW264.7 [6] = assay: as §2; format: functional, cell-based; conditions: Murine norovirus 1; method in brief: as §3
[7] = Antiviral activity against MNV1 CW1 infected in mouse RAW264.7 cells assessed as inhibition of viral plaque formation treated for 1 hr during viral infection followed by 48 hrs compound addition post infection by neutral red staining; format: functional, cell-based, Murine norovirus 1; conditions: Norwalk virus, CW1, RAW264.7; method in brief: as §1
[8] = (§4) Antiviral activity against MNV1 CW1 infected in mouse RAW264.7 cells assessed as inhibition of viral plaque formation treated for 1 hr during viral infection by neutral red staining; format: functional, cell-based, Murine norovirus 1; conditions: Norwalk virus, CW1, RAW264.7, 1 h
Method in brief: (§5)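 Time-of-addition variant: RAW 264.7 cells exposed to serial compound concentrations only during the 1 h MNV-1.CW1 infection at 37 °C, then compound-free agarose overlays (neutral red second overlay, 24 h + 24 h) and plaque count. IC50 vs DMSO control; three independent experiments in duplicate.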

RAW264.7 [9] = assay: as §4; format: functional, cell-based; conditions: Murine norovirus 1; method in brief: as §5
RAW264.7 [10] = assay: Cytotoxicity against mouse RAW264.7 cells at 100 uM after 48 hrs by MTT assay; format: cell-based; conditions: raw264.7, 48 h
[11] = Selectivity index, ratio of CC50 for mouse RAW264.7 cells to IC50 for MNV1 CW1 infected in mouse RAW264.7 cells; format: functional
rhinovirus A1B = assay: Antiviral activity against HRV-1B infected in human HeLa cells assessed as inhibition of viral plaque formation; format: functional, organism-based, Human rhinovirus 1B; conditions: Rhinovirus A
rhinovirus B14 = assay: Antiviral activity against HRV-14 infected in human HeLa cells assessed as inhibition of viral plaque formation; format: functional, organism-based; conditions: Rhinovirus B
[12] = Antiviral activity against MNV1 CW1 infected in mouse RAW264.7 cells assessed as inhibition of viral plaque formation at 10 uM after 24 hrs by neutral red staining; format: functional, Murine norovirus 1; conditions: Norwalk virus, CW1, RAW264.7, 24 h; method in brief: as §1
[13] = Cytotoxicity against mouse RAW264.7 cells assessed as cell viability at 2.34 uM after 48 hrs by MTT assay; format: cell-based; conditions: read-out: Activity

Structure (SMILES) | MNTC at 48 h ([1]; read-out: MNTD70) [µM] | MNTC at 48 h ([1]; read-out: MNTD90) [µM] | IC50 [2] [µM] | CC50 at 48 h [3] [µM] | inhibition at 50 µM [4] [%] | IC50 [5] [µM] | inhibition (RAW264.7 [6]) | IC50 [7] [µM] | IC50 [8] [µM] | inhibition (RAW264.7 [9]) | Activity (RAW264.7 [10]) | Ratio CC50/IC50 [11] | IC50 (rhinovirus A1B) [µM] | IC50 (rhinovirus B14) [µM] | inhibition at 10 µM [12] [%] | viability at 48 h, 2.34 µM [13] [%] | inhibition (INH) [2] [%]
O=c1cc(/C=C/c2ccccc2)oc2cccc(OCc3ccccc3)c12 | > 150 | 75 | > 50 | > 150 | 39.4 | – | – | – | – | – | – | – | – | – | – | – | –
O=c1cc(/C=C/c2ccccc2)oc2cccc(O)c12 | > 150 | 4.69 | 7 | > 150 | – | 8.2 | Dose-dependent effect | 6.9 | 39 | Dose-dependent effect | Non-toxic | >21.6 | – | – | – | – | –
O=c1cc(/C=C/c2ccccc2)oc2ccccc12 | > 150 | 75 | 17.7 | > 150 | – | – | – | – | – | – | – | >8.5 | 6.19 | > 25 | – | – | –
C/C(=C\c1ccccc1)c1cc(=O)c2ccccc2o1 | > 150 | > 150 | 18 | > 150 | – | – | – | – | – | – | – | >8.3 | – | – | – | – | –
O=c1cc(/C=C/c2ccc(Cl)cc2)oc2ccccc12 | > 150 | 75 | – | – | – | – | – | – | – | – | – | – | – | – | – | – | –
O=c1c(O)c(/C=C/c2ccccc2)oc2ccccc12 | 18.8 | 2.34 | > 10 | 52.1 | – | – | – | – | – | – | – | – | 5.13 | 9.76 | 6.8 | – | –
C/C(=C\c1ccccc1)c1oc2ccccc2c(=O)c1O | 18.8 | < 2.34 | > 10 | 46.7 | – | – | – | – | – | – | – | – | – | – | 40.8 | 81 | –
O=c1cc(/C=C/c2ccc(O)cc2)oc2ccccc12 | > 150 | < 2.34 | > 50 | > 150 | 21.1 | – | – | – | – | – | – | – | 9.29 | 6.41 | – | 86 | –
COc1ccc(/C=C/c2cc(=O)c3ccccc3o2)cc1 | > 100 | 50 | – | – | – | – | – | – | – | – | – | – | – | – | – | – | –
O=c1ccoc2ccccc12 [CHROMONE] | > 150 | 37.5 | > 50 | > 150 | – | – | – | – | – | – | – | – | – | – | – | – | 29.9
Cc1ccc(/C=C/c2cc(=O)c3ccccc3o2)cc1 | > 150 | > 150 | 23.7 | > 150 | – | – | – | – | – | – | – | >6.3 | > 6.25 | > 6.25 | – | – | –
COc1c(/C=C/c2ccccc2)oc2ccccc2c1=O | 75 | 37.5 | 37.9 | > 150 | – | – | – | – | – | – | – | >4 | 1.1 | 1.6 | – | – | –

From ChEMBL document CHEMBL1166010, “(E)-2-styrylchromones as potential anti-norovirus agents” (Bioorg Med Chem, 2010)
